Hits are enriched below; roughly 1.8% of the tested compounds scored in any of these assays.
UHRF1 MBD2 ctr = UHRF1 methyl-DNA binding inhibition. inhibition, % at 4.4 µM. UHRF1 binding to methylated oligo, TR-FRET. Q96T88. 370,000 tested, 0.75% active. AID 687016; in the data active = inhibition above about 21%;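 also: UHRF1 SRA domain binding a hemimethylated CpG hairpin DNA probe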
NSD2 HMT inh = blocks human histone methyltransferase NSD2; NSD2 peptide methylation, AlphaScreen, 120 min; O96028; 310,000 tested, 0.54% active; inhibition, % at 12.5 µM; in the data active = inhibition above about 50%
LEDGF integ inh = blocks HIV-1 LEDGF/p75-dependent DNA integration; TR-FRET IN-LEDGF/p75 DNA integration, Eu/Cy5; inhibition, % at 3.7 µM; 370,000 tested, 0.64% active;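 active = inhibition above the screen-wide mean plus 3 SD, cut at about 13% in these data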;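 also: signal is the Cy5 over europium emission ratio at 671 and 618 nm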
MBD2 inh = MBD2-methylated oligo binding inhibition; Q9UBB5; TR-FRET, MBD2 binding to methylated oligonucleotide; inhibition, % at 4.4 µM; 370,000 tested, 0.31% active; AID 686964; in the data active = inhibition above about 13%
CASP6 VEID inh = blocks human caspase-6 cleavage activity; P55212; purified caspase-6, Z-VEID-R110 cleavage fluorescence; inhibition, % at 12.5 µM; 350,000 tested, 0.53% active; AID 686996;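 active = mean inhibition across replicates at least about 35%, with every replicate also reaching that limit, limit read from the data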
TDP2 absorb = TDP2 (human) inhibition, absorbance primary screen | O95551 | recombinant TDP2, T5PNP hydrolysis, p-nitrophenol absorbance 415 nm | inhibition, % at 12.8 µM | 370,000 tested, 0.34% active | AID 720702;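 active = inhibition above the mean of all tested compounds plus 3 SD, set per campaign, cut at about 25% in these data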
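Material: recombinant human TDP2; quantity: TDP2 enzyme at 120 nM final; medium: Tris-HCl pH 7.5 with MgCl2; compound: single concentration, 12.8 µM nominal, with 1% DMSO; incubation: 2 h enzyme incubation at 37 °C; signal: epi absorbance; measure: percent inhibition; benchmarks: high control without enzyme, low control DMSO plus TDP2; repeats: singlicate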
Alpha artifact = AlphaScreen assay artifact in NSD2 counter-screen. AlphaScreen artifact counterscreen, preloaded methylated H4 peptide. AC35, µM (highest dose often 10 µM). 1,500 tested, 9.4% active. shares compounds with NSD2 HMT inh; call rule not given here
Hits are given with their value; - = inactive; . = not tested or not shown; + = active, no number.

SMILES | UHRF1 MBD2 ctr | NSD2 HMT inh | LEDGF integ inh | MBD2 inh | CASP6 VEID inh | TDP2 absorb | Alpha artifact
CCCN1[C@@H]2Cn3c(ccc(-c4cccc(OC)c4)c3=O)[C@H]1[C@@H](C(=O)OC)[C@@H]2CO | . | . | . | . | - | . | .
Cn1c(=O)[nH]c2nncnc2c1=O | - | 53.7 | - | - | 43.0 | - | -
O=C(c1ccccc1F)N1CCC2(CC1)OCCO2 | - | - | - | - | - | - | .
O=C(c1cc2ccccc2oc1=O)N1CCC2(CC1)OCCO2 | - | 64.6 | - | - | . | - | -
CCn1nc(/C=C/c2ccccc2)nc2c(=O)n(C)c(=O)nc1-2 | - | + | - | - | . | 79.2 | -
